Reference: ChEMBL document CHEMBL3576820, “Discovery of benzimidazole oxazolidinediones as novel and selective nonsteroidal mineralocorticoid receptor antagonists” (ACS Med Chem Lett, 2015)
Active and inactive are the calls of the source. The rule behind the calls is not given here.

Legend:
[1] = biological target: T1, Mineralocorticoid receptor (Homo sapiens) (UniProt P08235); assay: Agonist activity at human mineralocorticoid receptor by cell-based assay
T1 sequence (whole entry): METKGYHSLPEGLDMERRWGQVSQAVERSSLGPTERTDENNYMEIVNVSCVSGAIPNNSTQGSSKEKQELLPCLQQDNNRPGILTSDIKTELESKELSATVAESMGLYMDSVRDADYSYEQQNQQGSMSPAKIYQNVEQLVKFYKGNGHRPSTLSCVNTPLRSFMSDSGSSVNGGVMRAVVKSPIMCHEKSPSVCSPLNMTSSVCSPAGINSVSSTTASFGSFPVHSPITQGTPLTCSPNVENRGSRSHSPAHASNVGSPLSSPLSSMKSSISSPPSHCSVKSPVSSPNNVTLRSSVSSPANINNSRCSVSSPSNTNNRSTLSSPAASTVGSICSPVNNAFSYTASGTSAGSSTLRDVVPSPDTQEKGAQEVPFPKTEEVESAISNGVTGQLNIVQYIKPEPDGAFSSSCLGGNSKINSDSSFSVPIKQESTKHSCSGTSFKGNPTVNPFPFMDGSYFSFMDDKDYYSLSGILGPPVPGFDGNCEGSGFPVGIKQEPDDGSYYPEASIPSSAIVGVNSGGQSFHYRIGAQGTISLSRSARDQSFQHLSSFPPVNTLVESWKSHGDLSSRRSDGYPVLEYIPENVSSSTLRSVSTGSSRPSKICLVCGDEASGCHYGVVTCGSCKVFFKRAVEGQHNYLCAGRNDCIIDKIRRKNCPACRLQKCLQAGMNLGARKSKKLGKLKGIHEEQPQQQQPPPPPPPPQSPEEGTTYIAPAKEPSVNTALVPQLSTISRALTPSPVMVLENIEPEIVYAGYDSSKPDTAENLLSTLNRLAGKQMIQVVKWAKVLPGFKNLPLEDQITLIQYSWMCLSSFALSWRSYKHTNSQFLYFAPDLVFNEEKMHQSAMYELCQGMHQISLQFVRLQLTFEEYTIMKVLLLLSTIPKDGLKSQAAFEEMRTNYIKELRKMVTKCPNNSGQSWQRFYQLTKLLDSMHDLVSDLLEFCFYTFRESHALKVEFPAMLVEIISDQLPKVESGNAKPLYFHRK

[2] = Fraction unbound in 10% human plasma; format: ADME, cell-free; conditions: 10% plasma
Method in brief: (§1)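 Free fraction measured in the presence of 10% plasma (human or rat), taken as correlating with the free fraction in whole plasma.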

[3] = Plasma protein binding in rat; format: ADME, cell-free; conditions: read-out: PPB
[4] = Plasma protein binding in human; format: ADME, cell-free; conditions: read-out: PPB
[5] = Plasma clearance in Wistar han rat at 2 mg/kg, po and 1 mg/kg, iv; format: ADME, organism-based
Method in brief: (§2)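 Wistar Han rats. IV dose 1 mg/kg in DMSO/PEG200/water (10:60:30), n=2. Oral dose 2 mg/kg in imwitor/tween (1:1) by gavage, n=3. Values are averages. Derived: F%, plasma clearance, Vdss, terminal half-life and oral AUC normalized to dose.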

[6] = Metabolic stability in rat liver microsomes assessed as compound remaining at 1 uM after 0.5 hrs; format: ADME; conditions: read-out: Stability
Rattus norvegicus [7] = assay: Dose normalized AUC in Wistar han rat at 2 mg/kg, po; format: ADME, organism-based; conditions: in vivo; method in brief: as §2
[8] = Terminal half life in Wistar han rat at 2 mg/kg, po and 1 mg/kg, iv; format: ADME, organism-based; conditions: in vivo, read-out: beta t1/2 (converted); method in brief: as §2
[9] = Oral bioavailability in Wistar han rat at 2 mg/kg; format: ADME, organism-based; conditions: in vivo; method in brief: as §2
[10] = Fraction unbound in 10% rat plasma; format: ADME, cell-free; conditions: 10% plasma; method in brief: as §1
[11] = Metabolic stability in human liver microsomes assessed as compound remaining at 1 uM after 0.5 hrs; format: ADME; conditions: read-out: Stability
[12] = biological target: T2, Mineralocorticoid receptor (Homo sapiens, UniProt P08235); assay: Antagonist activity at human mineralocorticoid receptor overexpressed in CHOK1 cells assessed as inhibition of aldosterone-induced protein interaction with coactivator peptide after 6 hrs by luminescence assay; format: cell-based, CHO-K1
T2 sequence (P08235 whole entry): T1 sequence (whole entry)

[13] = biological target: T3, Estrogen receptor (Homo sapiens) (UniProt P03372); assay: Agonist activity at human estrogen receptor alpha by cell-based assay
T3 sequence (whole entry): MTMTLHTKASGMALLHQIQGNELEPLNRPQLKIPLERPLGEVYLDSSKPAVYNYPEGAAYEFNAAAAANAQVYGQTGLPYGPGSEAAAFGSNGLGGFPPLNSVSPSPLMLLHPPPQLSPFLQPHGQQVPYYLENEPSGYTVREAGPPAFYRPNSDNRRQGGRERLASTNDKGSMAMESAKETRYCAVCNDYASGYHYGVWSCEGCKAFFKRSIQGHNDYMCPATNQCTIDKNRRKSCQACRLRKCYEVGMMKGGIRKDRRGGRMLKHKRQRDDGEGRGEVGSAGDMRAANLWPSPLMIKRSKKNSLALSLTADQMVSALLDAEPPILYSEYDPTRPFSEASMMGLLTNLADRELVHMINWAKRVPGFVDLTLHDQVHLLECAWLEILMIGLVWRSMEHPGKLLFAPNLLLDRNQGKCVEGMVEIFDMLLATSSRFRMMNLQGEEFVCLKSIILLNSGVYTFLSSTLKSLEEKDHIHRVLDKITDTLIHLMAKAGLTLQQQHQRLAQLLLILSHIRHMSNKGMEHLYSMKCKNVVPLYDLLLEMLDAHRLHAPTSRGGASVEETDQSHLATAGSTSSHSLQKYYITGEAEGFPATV

[14] = biological target: T4, Progesterone receptor (Homo sapiens) (UniProt P06401); assay: Agonist activity at human progesterone receptor beta by cell-based assay
T4 sequence (whole entry): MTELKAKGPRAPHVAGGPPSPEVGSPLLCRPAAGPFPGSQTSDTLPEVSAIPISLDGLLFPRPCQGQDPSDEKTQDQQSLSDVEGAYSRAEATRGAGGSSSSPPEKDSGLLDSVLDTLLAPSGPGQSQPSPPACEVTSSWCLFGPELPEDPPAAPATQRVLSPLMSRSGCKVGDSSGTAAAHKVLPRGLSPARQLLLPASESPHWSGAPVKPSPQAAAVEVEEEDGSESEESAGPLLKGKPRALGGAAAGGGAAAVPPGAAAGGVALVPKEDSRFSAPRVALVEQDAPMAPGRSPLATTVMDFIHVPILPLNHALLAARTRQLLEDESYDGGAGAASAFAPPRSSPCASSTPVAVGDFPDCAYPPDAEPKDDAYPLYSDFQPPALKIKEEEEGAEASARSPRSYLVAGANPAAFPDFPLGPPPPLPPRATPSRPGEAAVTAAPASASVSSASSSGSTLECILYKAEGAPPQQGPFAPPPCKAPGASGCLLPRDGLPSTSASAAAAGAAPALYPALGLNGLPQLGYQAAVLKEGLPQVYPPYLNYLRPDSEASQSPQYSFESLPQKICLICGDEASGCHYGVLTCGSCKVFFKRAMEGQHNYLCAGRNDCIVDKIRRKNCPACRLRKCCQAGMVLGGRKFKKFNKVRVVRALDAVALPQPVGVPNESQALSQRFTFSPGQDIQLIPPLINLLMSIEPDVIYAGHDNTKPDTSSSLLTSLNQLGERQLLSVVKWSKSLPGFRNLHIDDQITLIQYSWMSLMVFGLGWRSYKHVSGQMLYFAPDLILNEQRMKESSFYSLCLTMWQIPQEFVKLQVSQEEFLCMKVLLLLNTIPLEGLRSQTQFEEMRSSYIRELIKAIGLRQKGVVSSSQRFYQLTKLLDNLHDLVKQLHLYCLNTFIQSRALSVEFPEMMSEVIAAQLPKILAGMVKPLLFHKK

[15] = Volume of distribution at steady state in Wistar han rat at 2 mg/kg, po and 1 mg/kg, iv; format: ADME, organism-based; conditions: in vivo, read-out: Vdss; method in brief: as §2
Rattus norvegicus [16] = assay: Natriuretic activity in WKY rat at 30 to 100 mg/kg, po measured over 6 hrs; format: functional, organism-based

Row | Activity [1] | fraction unbound [2] | fraction unbound [3] | fraction unbound [4] | clearance [5] | remaining at 0.5 h, 1 µM [6] | AUC/dose (Rattus norvegicus [7]) | half-life [8] | bioavailability [9] | fraction unbound [10] | remaining at 0.5 h, 1 µM [11] | IC50 [12] | Activity [13] | Activity [14] | Vd [15] | Structure (SMILES) | Activity (Rattus norvegicus [16])
1 | inactive | 0.002 | < 0.01 | < 0.01 | 23 mL/min/kg | 51% | 0.067 µM·kg·h/mg | 2.4 h | 44% | 0.005 | 77% | 0.15 µM | inactive | inactive | 3.4 L/kg | C[C@H](c1ccc(F)cc1)N1C(=O)O[C@](Cc2ccccc2)(c2nc3c(C(F)(F)F)cccc3[nH]2)C1=O | –
2 | inactive | – | – | – | – | 64% | – | – | – | – | 86% | 0.12 µM | inactive | inactive | – | C[C@H](c1ccc(F)cc1)N1C(=O)O[C@](Cc2ccccc2)(c2nc3cc(-n4cnnn4)ccc3[nH]2)C1=O | –
3 | inactive | – | – | – | – | 0% | – | – | – | – | 57% | 0.072 µM | inactive | inactive | – | C[C@H](c1ccc(F)cc1)N1C(=O)O[C@](Cc2ccccc2)(c2nc3c(F)cccc3[nH]2)C1=O | –
4 | inactive | – | – | – | – | – | – | – | – | – | – | – | inactive | inactive | – | CC(=O)S[C@@H]1CC2=CC(=O)CC[C@]2(C)[C@H]2CC[C@@]3(C)[C@@H](CC[C@@]34CCC(=O)O4)[C@H]12 | Active
